ChEMBL document CHEMBL6092224, “The Discovery and Preclinical Profile of ALG-000184, a Prodrug of the Potent Hepatitis B Virus Capsid Assembly Modulator ALG-001075” (J Med Chem, 2024)

Assays:
[1] = Metabolic stability in human liver microsomes assessed as half life at 1 uM incubated upto 60 mins in presence of NADPH; type: ADME, Microsome
How it was run: (§1)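 Compound at 1 μM incubated at 37 °C with liver microsomes of each species for 0, 15, 30 and 60 min, with and without NADPH; half-life determined.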

[2] = Metabolic stability in mouse liver microsomes assessed as half life at 1 uM incubated upto 60 mins in presence of NADPH; type: ADME, Microsome; how it was run: as §1
[3] = tested on: Hepatitis B virus; experiment: Antiviral activity against HBV genotype D infected in human HepG2.117 cells assessed as decrease in HBV DNA production by qPCR analysis; type: functional, organism-based
How it was run: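 HepG2.117 cells (integrated genotype D HBV genome, Tet-off promoter; kept in 1 μg/mL doxycycline) were seeded at 20,000 cells/well and given serial compound dilutions (2% DMSO) for 3 days at 37 °C. Lysates were taken in 0.33% NP40. Intracellular HBV DNA was quantified by qPCR and EC50/EC90 derived. For serum shift, 40% human serum was present during incubation. Mean ± SEM, n=3 (serum) or 13.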

[4] = Metabolic stability in rat liver microsomes assessed as half life at 1 uM incubated upto 60 mins in presence of NADPH; type: ADME, Microsome; how it was run: as §1
[5] = Metabolic stability in dog liver microsomes assessed as half life at 1 uM incubated upto 60 mins in presence of NADPH; type: ADME, Canis lupus familiaris, Microsome; how it was run: as §1
[6] = Metabolic stability in Cynomolgous monkey liver microsomes assessed as half life at 1 uM incubated upto 60 mins in presence of NADPH; type: ADME, Macaca fascicularis, Microsome; conditions: cynomolgus monkey; how it was run: as §1
[7] = Metabolic stability in mouse plasma assessed as half life; type: ADME, cell-free
[8] = Metabolic stability in rat plasma assessed as half life; type: ADME, cell-free
[9] = Metabolic stability in dog plasma assessed as half life; type: ADME, cell-free, Canis lupus familiaris
[10] = Metabolic stability in Cynomolgous monkey plasma assessed as half life; type: ADME, cell-free, Macaca fascicularis; conditions: cynomolgus monkey
[11] = Metabolic stability in human plasma assessed as half life; type: ADME, cell-free
[12] = target: Cytochrome P450 1A2 (Homo sapiens, UniProt P05177); experiment: Inhibition of CYP1A2 in human liver microsomes in presence of NADPH; type: ADME, Microsome
How it was run: (§2)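 Pooled human liver microsomes with CYP isoform-specific probe substrates, in 100 mM potassium phosphate pH 7.4, 3 mM MgCl2 and 1 mM NADPH, at 37 °C. Final test ranges were 0.069–50 μM or 0.03–100 μM; IC50 was determined.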

[13] = target: T1, Cytochrome P450 2B6 (Homo sapiens, UniProt P20813); experiment: Inhibition of CYP2B6 in human liver microsomes in presence of NADPH; type: ADME, Microsome; how it was run: as §2
T1 sequence (P20813 whole entry): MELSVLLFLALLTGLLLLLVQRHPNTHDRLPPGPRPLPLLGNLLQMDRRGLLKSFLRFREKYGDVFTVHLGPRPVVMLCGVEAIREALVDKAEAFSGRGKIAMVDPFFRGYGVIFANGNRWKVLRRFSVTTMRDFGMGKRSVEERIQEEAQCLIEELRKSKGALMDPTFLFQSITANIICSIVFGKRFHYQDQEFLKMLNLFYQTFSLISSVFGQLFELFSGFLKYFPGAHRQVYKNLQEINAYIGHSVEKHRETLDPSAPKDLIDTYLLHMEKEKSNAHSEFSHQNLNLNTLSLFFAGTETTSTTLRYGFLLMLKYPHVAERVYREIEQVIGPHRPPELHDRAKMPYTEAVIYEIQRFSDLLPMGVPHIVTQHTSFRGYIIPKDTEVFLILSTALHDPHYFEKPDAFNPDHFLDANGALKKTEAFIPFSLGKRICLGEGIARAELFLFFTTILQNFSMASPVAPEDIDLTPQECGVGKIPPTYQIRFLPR

[14] = target: Cytochrome P450 2C8 (Homo sapiens, UniProt P10632); experiment: Inhibition of CYP2C8 in human liver microsomes in presence of NADPH; type: ADME, Microsome; how it was run: as §2
[15] = target: Cytochrome P450 2C9 (Homo sapiens, UniProt P11712); experiment: Inhibition of CYP2C9 in human liver microsomes in presence of NADPH; type: ADME, Microsome; how it was run: as §2
[16] = target: Cytochrome P450 2C19 (Homo sapiens, UniProt P33261); experiment: Inhibition of CYP2C19 in human liver microsomes in presence of NADPH; type: ADME, Microsome; how it was run: as §2
[17] = target: Cytochrome P450 2D6 (Homo sapiens, UniProt P10635); experiment: Inhibition of CYP2D6 in human liver microsomes in presence of NADPH; type: ADME, Microsome; how it was run: as §2
[18] = target: Cytochrome P450 3A4 (Homo sapiens, UniProt P08684); experiment: Inhibition of CYP3A4 in human liver microsomes in presence of NADPH; type: ADME, Microsome
How it was run: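 Pooled human liver microsomes in 100 mM potassium phosphate pH 7.4, 3 mM MgCl2, 1 mM NADPH, 37 °C, with CYP3A4-specific probe substrate; test compound over 0.069–50 μM or 0.03–100 μM final, IC50 derived.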

[19] = target: UGT1A1 (Homo sapiens, UniProt P22309); experiment: Inhibition of recombinant human UGT1A1 at 10 uM in presence of UDPGA relative to control
How it was run: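 Recombinant human UGT1A1 at 0.05 mg/mL with 5 mM UDPGA cofactor, 10 min incubation; test compound at single 10 μM concentration.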

[20] = target: Solute carrier organic anion transporter family member 1B1 (Homo sapiens, UniProt Q9Y6L6); experiment: Inhibition of OATP1B1 (unknown origin) transfected in HEK293 cells; type: cell-based
How it was run: (§3)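 HEK-293 cells transfected with the uptake transporter; uptake of known probe substrates measured with test compound at eight concentrations (0.0229–50.0 μM or 0.0457–100 μM); inhibition at each concentration used to calculate IC50.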

[21] = target: Solute carrier organic anion transporter family member 1B3 (Homo sapiens, UniProt Q9NPD5); experiment: Inhibition of OATP1B3 (unknown origin) transfected in HEK293 cells; type: cell-based; how it was run: as §3
[22] = Mutagenicity in Salmonella typhimurium TA98 by Ames test; type: toxicity; conditions: salmonella enterica subsp. enterica serovar typhimurium
[23] = Mutagenicity in Salmonella typhimurium TA100 by Ames test; type: toxicity; conditions: salmonella enterica subsp. enterica serovar typhimurium
[24] = Mutagenicity in Salmonella typhimurium TA1535 by Ames test; type: toxicity; conditions: salmonella enterica subsp. enterica serovar typhimurium
[25] = Mutagenicity in Salmonella typhimurium TA97a by Ames test; type: toxicity; conditions: salmonella enterica subsp. enterica serovar typhimurium
[26] = Mutagenicity in Salmonella […] by Ames test; type: toxicity; conditions: salmonella enterica subsp. enterica serovar typhimurium
[27] = Genotoxicity in human TK6 cells measured for 4 to 27 hrs by micronucleus test; type: toxicity, cell-based; conditions: time 4-27 hrs
[28] = target: Voltage-gated inwardly rectifying potassium channel KCNH2 (Homo sapiens, UniProt Q12809); experiment: Inhibition of hERG expressed in mammalian cells at 10 uM by automated patch-clamp method; type: toxicity, cell-based
How it was run: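 Currents of hERG, Nav1.5 or Cav1.2 channels expressed in mammalian cells recorded by automated patch clamp (QPatch 48) at room temperature.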

[29] = target: Solute carrier family 22 member 1 (Homo sapiens, UniProt O15245); experiment: Inhibition of OCT1 (unknown origin) transfected in HEK293 cells; type: cell-based; how it was run: as §3
[30] = target: Organic anion transporter 1 (Homo sapiens); experiment: Inhibition of OAT1 (unknown origin) transfected in HEK293 cells

Chain of Cytochrome P450 1A2 (P05177 whole entry, canonical isoform): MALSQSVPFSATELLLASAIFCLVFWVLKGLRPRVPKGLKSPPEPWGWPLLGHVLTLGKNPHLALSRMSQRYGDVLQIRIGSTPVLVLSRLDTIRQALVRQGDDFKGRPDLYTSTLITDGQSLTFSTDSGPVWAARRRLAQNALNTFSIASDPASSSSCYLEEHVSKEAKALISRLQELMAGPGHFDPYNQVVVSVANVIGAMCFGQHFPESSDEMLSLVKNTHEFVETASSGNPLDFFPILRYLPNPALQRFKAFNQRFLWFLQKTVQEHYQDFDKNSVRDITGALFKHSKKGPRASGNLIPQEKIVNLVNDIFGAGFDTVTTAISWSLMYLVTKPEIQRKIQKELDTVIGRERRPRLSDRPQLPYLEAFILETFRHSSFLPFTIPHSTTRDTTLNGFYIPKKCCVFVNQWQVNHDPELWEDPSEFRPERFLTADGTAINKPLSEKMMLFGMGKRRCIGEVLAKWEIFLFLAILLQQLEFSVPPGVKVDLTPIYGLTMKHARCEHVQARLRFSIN
Chain of Solute carrier organic anion transporter family member 1B1 (Q9Y6L6 whole entry): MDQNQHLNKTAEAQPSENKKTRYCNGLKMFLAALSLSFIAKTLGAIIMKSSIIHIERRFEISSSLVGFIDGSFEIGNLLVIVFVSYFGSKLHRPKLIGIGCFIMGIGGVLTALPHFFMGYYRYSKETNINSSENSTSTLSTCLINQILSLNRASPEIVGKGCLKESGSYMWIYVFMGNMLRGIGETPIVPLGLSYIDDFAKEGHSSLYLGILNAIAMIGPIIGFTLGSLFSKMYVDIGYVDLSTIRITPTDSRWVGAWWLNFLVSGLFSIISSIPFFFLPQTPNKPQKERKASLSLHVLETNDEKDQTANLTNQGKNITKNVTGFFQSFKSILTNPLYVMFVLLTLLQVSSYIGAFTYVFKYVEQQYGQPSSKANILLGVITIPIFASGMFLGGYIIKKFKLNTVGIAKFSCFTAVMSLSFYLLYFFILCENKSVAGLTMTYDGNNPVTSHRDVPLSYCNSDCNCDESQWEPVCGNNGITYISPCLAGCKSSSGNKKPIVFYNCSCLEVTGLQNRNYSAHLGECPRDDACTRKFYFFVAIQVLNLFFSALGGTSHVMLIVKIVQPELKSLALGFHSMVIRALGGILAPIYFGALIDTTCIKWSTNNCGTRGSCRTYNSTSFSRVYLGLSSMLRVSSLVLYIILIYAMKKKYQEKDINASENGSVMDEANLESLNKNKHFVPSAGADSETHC
Chain of UGT1A1 (P22309 whole entry): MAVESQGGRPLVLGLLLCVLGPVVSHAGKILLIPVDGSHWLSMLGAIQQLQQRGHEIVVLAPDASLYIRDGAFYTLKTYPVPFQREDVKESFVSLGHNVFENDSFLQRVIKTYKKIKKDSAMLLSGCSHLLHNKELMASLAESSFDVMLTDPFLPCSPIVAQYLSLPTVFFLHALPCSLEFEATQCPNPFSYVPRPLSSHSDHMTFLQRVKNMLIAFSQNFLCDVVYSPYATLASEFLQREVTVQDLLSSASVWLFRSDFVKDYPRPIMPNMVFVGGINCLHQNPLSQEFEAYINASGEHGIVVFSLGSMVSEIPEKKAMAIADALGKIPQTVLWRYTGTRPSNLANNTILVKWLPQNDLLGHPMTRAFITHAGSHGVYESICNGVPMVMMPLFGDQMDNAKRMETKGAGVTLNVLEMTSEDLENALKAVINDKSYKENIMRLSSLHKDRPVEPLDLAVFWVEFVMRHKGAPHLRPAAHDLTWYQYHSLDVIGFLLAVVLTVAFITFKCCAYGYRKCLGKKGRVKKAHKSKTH
Chain of Cytochrome P450 3A4 (P08684 whole entry): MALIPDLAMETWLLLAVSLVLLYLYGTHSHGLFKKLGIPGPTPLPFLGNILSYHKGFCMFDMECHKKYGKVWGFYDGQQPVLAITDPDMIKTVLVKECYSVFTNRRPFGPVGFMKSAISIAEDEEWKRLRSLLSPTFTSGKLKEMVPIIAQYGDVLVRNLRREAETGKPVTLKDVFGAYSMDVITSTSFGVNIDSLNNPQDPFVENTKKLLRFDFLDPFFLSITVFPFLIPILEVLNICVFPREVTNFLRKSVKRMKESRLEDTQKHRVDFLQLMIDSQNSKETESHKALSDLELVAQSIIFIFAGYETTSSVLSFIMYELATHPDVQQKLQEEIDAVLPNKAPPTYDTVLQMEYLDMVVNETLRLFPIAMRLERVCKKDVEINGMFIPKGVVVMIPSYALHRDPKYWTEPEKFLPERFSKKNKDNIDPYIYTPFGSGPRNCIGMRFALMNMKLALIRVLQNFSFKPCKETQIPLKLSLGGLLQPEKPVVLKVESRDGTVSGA
Chain of Cytochrome P450 2C8 (P10632 whole entry): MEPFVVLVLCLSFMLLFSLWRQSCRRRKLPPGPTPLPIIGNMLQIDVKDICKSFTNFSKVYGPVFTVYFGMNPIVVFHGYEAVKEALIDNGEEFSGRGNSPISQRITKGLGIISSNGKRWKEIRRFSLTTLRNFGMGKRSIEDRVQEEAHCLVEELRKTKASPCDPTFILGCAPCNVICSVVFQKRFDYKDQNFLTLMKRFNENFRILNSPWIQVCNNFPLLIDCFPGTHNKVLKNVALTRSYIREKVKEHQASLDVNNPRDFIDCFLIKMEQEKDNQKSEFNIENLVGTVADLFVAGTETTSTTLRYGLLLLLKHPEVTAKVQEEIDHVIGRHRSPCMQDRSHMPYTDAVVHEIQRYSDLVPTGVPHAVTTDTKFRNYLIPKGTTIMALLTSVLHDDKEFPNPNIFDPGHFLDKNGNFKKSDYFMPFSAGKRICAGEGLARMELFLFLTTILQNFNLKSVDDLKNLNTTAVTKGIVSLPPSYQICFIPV
Chain of Cytochrome P450 2C19 (P33261 whole entry): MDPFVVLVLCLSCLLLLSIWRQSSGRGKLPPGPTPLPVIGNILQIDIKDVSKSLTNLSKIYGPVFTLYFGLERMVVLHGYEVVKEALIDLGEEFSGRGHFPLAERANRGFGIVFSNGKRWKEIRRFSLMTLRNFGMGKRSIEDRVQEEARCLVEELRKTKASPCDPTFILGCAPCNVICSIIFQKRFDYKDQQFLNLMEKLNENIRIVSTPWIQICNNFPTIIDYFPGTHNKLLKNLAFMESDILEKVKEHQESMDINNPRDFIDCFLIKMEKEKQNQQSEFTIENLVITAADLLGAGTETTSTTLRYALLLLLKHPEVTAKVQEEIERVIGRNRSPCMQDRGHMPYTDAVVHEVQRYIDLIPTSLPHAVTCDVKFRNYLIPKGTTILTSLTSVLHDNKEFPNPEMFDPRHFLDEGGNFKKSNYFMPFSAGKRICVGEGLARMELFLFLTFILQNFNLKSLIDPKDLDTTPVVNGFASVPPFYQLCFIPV
Chain of Cytochrome P450 2D6 (P10635 whole entry): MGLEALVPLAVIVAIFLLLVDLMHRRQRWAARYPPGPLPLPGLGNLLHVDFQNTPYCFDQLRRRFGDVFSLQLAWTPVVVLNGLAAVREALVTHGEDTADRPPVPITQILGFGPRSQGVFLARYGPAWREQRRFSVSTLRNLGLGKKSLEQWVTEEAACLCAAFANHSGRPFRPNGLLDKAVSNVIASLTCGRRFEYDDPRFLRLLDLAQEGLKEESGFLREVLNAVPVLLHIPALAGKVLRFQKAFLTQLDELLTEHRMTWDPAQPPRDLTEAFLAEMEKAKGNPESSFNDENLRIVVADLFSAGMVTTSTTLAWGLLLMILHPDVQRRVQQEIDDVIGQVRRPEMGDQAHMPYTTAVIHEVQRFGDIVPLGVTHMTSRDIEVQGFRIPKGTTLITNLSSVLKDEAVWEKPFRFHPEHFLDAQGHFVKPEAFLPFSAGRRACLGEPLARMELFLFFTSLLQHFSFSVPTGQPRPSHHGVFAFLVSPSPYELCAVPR
Chain of Voltage-gated inwardly rectifying potassium channel KCNH2 (Q12809 whole entry): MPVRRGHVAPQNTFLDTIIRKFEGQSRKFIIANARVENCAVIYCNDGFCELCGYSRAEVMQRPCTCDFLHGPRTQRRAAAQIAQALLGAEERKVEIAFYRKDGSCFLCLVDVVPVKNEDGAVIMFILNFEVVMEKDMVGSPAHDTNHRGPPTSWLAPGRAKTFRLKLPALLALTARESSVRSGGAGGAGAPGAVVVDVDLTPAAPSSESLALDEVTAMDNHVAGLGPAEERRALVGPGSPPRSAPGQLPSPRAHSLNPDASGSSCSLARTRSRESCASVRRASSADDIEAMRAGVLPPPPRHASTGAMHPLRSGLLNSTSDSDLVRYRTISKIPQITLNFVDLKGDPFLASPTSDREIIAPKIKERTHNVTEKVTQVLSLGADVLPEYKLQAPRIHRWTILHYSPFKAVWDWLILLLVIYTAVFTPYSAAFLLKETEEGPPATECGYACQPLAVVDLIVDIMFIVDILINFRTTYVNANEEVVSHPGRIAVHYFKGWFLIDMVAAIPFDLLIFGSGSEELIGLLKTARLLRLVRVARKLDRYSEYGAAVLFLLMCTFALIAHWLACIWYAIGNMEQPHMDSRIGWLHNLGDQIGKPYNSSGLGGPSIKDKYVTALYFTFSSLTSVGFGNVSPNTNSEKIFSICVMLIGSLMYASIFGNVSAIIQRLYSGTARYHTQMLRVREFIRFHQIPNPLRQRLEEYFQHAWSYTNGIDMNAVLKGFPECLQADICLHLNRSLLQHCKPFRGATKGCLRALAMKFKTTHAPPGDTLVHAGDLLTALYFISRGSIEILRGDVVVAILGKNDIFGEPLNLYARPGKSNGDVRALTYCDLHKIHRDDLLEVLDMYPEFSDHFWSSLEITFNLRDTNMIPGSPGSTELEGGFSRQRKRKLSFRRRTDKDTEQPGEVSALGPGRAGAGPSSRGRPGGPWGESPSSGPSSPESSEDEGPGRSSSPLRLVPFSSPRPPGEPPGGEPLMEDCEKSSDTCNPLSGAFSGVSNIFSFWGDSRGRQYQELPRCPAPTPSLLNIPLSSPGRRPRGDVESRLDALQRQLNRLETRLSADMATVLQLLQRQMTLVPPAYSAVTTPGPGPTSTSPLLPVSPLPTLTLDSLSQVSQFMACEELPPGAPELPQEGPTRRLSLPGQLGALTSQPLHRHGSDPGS

Row | Structure (SMILES) | half-life at 1 µM [1] [h] | half-life at 1 µM [2] [h] | EC50 [3] [µM] | half-life at 1 µM [4] [h] | half-life at 1 µM [5] [h] | half-life at 1 µM [6] [h] | half-life [7] [h] | half-life [8] [h] | half-life [9] [h] | half-life [10] [h] | half-life [11] [h] | IC50 [12] [µM] | IC50 [13] [µM] | IC50 [14] [µM] | IC50 [15] [µM] | IC50 [16] [µM] | IC50 [17] [µM] | IC50 [18] [µM] | inhibition at 10 µM [19] [%] | IC50 [20] [µM] | other results
1 | C#CC1(N(COP(=O)([O-])[O-])C(=O)C(=O)c2c(C)c(C(=O)Nc3ccc(F)c(C#N)c3)n(C)c2C)COC1.[Na+].[Na+] | > 1 | > 1 | 0.00145 | > 1 | > 1 | > 1 | > 4 | > 4 | > 4 | > 4 | > 4 | > 100 | > 100 | > 100 | > 100 | > 100 | > 100 | > 100 | 11.2 | ~50 | IC50 [21]: ~50 µM; Activity [22]: Non-toxic; Activity [23]: Non-toxic; Activity [24]: Non-toxic; Activity [25]: Non-toxic; Activity [26]: Non-toxic; Activity [27]: Non-toxic; IC50 [28]: > 300 µM
2 | C#CC1(NC(=O)C(=O)c2c(C)c(C(=O)Nc3ccc(F)c(C#N)c3)n(C)c2C)COC1 | > 1 | > 1 | 0.00063 | > 1 | > 1 | > 1 | > 4 | > 4 | > 4 | > 4 | > 4 | > 50 | > 50 | 48.6 | > 50 | > 50 | > 50 | > 50 | 7.3 | > 11.8 | EC90 [3]: 0.00317 µM; IC50 [21]: > 11.8 µM; IC50 [29]: > 11.8 µM; Activity [22]: Non-toxic; Activity [23]: Non-toxic; Activity [24]: Non-toxic; Activity [25]: Non-toxic; Activity [26]: Non-toxic; Activity [27]: Non-toxic; IC50 [28]: > 10 µM; IC50 [30]: > 11.8 µM
